# Bioassay records from PubChem BioAssay.
# Only some compounds are listed: those with a hit (about 2% of all), similar ones and a draw of the others.
# MC4R antag cAMP = antagonists of human melanocortin 4 receptor (MC4R) | 360,000 tested, 0.48% active | AID 540295 | inhibition, % at 6.5 µM | MC4R-expressing cells, MTII-stimulated cAMP, LANCE TR-FRET;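 active = inhibition above its plate's cutoff, the mean of tested wells on that plate plus 3 SD, cut at about 29% in these data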;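 note: 0% = Melanotan II alone and 100% = Melanotan II plus saturating MCL0020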
# Target sequence (P32245 whole entry, looked up): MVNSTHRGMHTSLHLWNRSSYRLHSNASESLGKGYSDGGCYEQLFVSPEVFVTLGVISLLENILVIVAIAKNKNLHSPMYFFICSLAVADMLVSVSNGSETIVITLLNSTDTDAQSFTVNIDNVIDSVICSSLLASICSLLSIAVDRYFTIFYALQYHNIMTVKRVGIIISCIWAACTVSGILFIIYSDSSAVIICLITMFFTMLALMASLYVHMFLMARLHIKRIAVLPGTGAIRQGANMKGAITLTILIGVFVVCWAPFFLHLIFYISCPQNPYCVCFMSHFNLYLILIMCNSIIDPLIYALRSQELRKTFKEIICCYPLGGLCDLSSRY
#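 System: U2OS cells stably expressing human melanocortin 4 receptor (MC4R). Reagent: Melanotan II challenge after compound preincubation. Doses: 6.5 µM. Times: 30-min compound, 1-h challenge, 1-h detection, room temperature. Measured by: TR-FRET with Eu-cAMP and labeled anti-cAMP, 671 nm. Replicates: singlicate.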
# A1 inh = inhibitors of the anti-apoptotic protein A1, read as caspase activation | AID 2462 | 330,000 tested, 0.066% active | caspase activation, % (concentration not given with the values) | MEF A1-2A-BIM cells, Caspase-Glo 3/7 luminescence, 3 h; percent of clofoctol response, vehicle zero;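 active = over half of replicate activation scores above 10%, or exactly half above 10 with the replicate mean above 10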
# UPR CHOP act = activators of apoptotic arm of unfolded protein response (CHOP); CHO-CHOP luciferase reporter, UPR activation, luminescence; percent of tunicamycin response over DMSO baseline; activation, % at 10 µM; 330,000 tested, 0.34% active; AID 449763;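 active = at 10 µM dose, activation of 40% or more, normalized to positive control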;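 note: 100% = tunicamycin at 10 µg/mL and 0% = DMSO alone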
#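 Assay system: CHO-CHOP cells, stable luciferase reporter of PERK-eIF2a-CHOP signalling / Buffer or medium: F12 plus 10% serum / Compound dosing: one dose, 10 µM in 0.5% DMSO / Times: 6 h compound treatment, 37 °C / Technique: luciferase luminescence / Read-out: % reporter activation, DMSO baseline versus tunicamycin full activation / Benchmarks: tunicamycin and DMSO controls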
# UPR XBP1 act = adaptive UPR (XBP1) activation; activation, % at 20 µM; CHO-XBP1 luciferase reporter, IRE1-XBP1 UPR activation, luminescence; percent of tunicamycin response, DMSO as zero; 330,000 tested, 0.33% active;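 active = versus positive control, 20 µM dose yields 30% or more activation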;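 note: 100% = tunicamycin at 10 µg/mL and 0% = DMSO only wells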
#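 Test system: CHO-XBP1 luciferase reporter cells | Buffer or medium: Serum-containing F12 medium, 10% FBS | Schedule: 6 h compound exposure at 37 °C, 5% CO2 | Detection: Steady-Glo luciferase glow luminescence, 10 min after reagent addition | Read-out basis: Activation, % of tunicamycin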
# MC4R ag barr = human MC4R agonism via beta-arrestin; AID 540308; U2OS MC4R beta-arrestin complementation, luminescence; percent of melanotan II response, DMSO zero; 360,000 tested, 0.98% active; activation, % at 8.9 µM;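 active = activation above a per-plate cutoff, the mean activation of sample wells on that plate plus 3 SD, cut at about 8% in these data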
# MC4R barr conf = human MC4R beta-arrestin agonism confirmation. shares compounds with MC4R ag barr. U2OS MC4R beta-arrestin recruitment, luminescence; scaled DMSO 0%, Melanotan II 100%. activation, % at 8.9 µM. 2,400 tested, 31% active;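 active = mean activation across replicates above the hit cutoff set in the earlier primary screen, cut at about 8% in these data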
# MOR-DOR barr ag = OPRM1-OPRD1 heterodimer agonism counter-screen | shares compounds with MC4R ag barr | U2OS PathHunter beta-arrestin, beta-gal luminescence; percent of deltorphin B response, DMSO zero | activation, % at 9.2 µM | 2,400 tested, 5.8% active | AID 602194;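 active = mean activation across replicates exceeds the hit threshold derived in the earlier primary screen, cut at about 18% in these data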;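 note: 100% = deltorphin B at 0.9 µM final and 0% = DMSO alone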
# An asterisk follows results filed as active; ? = inconclusive; . = not tested or not shown.
SMILES,MC4R antag cAMP,A1 inh,UPR CHOP act,UPR XBP1 act,MC4R ag barr,MC4R barr conf,MOR-DOR barr ag
Cc1cccc(-c2n[nH]c(=S)n2/N=C/c2ccc(C)s2)c1,5,1,-1,-3,12*,0,4
CCCc1cc(=O)oc2cc3oc(C)c(C)c3cc12,9,-1,-1,2,13*,4,5
COc1cc(OC)cc(C(=O)NC(=S)Nc2ccc(NC(=O)c3ccco3)cc2)c1,1,2,1,-2,12*,3,5
CCn1cc([N+](=O)[O-])c(C(=O)N2N=C(c3ccc4ccccc4c3)CC2c2cc(Br)ccc2O)n1 (centres undefined),5,-1,3,4,16*,9.0*,6
Cc1cc(F)cc(-c2cc(C(=O)NCc3ccc(C(F)(F)F)cc3)[nH]n2)c1,7,.,.,.,14*,3,6
COc1ccc(NC(=O)/C=C/c2ccccc2)c([N+](=O)[O-])c1,-13,0,6,3,3,.,.
COc1cc(NC(=O)c2ccc(OC)c([N+](=O)[O-])c2)ccc1NC(=O)c1ccco1,-1,1,-1,-4,8,.,.
COc1ccc(NC(=O)Nc2nnc(-c3cccs3)s2)cc1,-2,-2,4,1,13*,0,5
COc1cccc(-c2cnc3c(NC=O)cc(-c4ccc(OC)cc4OC)cn23)c1,-38,.,.,.,14*,12*,2
O=C(N/N=C/c1ccc(OCc2ccccc2)cc1)c1cccs1,1,-2,4,4,13*,20*,8
CC(/C=C1\SC(=S)N(CCC(=O)Nc2ccc(O)cc2)C1=O)=C\c1ccccc1,3,0,9,1,22*,13*,6
O=C1[C@H]2[C@@H](c3ccccc3)N[C@]3(CCCN(Cc4ccc(Br)cc4)C3=O)[C@H]2C(=O)N1Cc1ccccc1,10,.,.,.,-1,.,.
CCc1ccc(C(O)c2ncc(-c3ccc4ccccc4c3)[nH]2)cc1 (centres undefined),10,.,.,.,17*,7,8
O=C(Nc1cccc2[nH]c([C@H]3C[C@H](O)[C@@H](CO)O3)nc12)NC(c1ccccc1)c1ccccc1,15,.,.,.,-1,.,.
CC(=C/c1ccco1)/C=N/NC(=O)CSc1nnc(SCc2ccc(C)cc2)s1,8,-2,4,-3,20*,3,5
O=C(c1ccoc1)N1CCN(c2cc(-c3cccnc3)nc3cc(-c4cccc(Cl)c4)nn23)CC1,20,.,.,.,11*,0,3
C[C@H]1CN([C@@H](C)CO)S(=O)(=O)c2ccc(Br)cc2O[C@@H]1CN(C)Cc1cccc(F)c1,12,.,.,.,3,.,.
CC(C)(C)c1nn(-c2ccccc2)c2[nH]c(=O)c(CNCc3ccco3)cc12,8,0,0,3,2,.,.
CCOC(=O)C1(Cc2cccc(OC)c2)CCN(C/C=C/c2ccccc2)CC1,-2,-1,-1,0,12*,10*,10
Cc1ccc(OCC(=O)NC(=S)Nc2cccc(NC(=O)c3ccccc3Cl)c2)cc1,1,0,1,-2,15*,6,4
CSc1sc(-c2nnc(SCC(=O)Nc3ccc(Cl)cc3)n2C)c2c1C=CCC2,12,-1,1,-3,16*,8,9
Cc1ccc(CSc2nnc(SCC(=O)N/N=C/c3c[nH]c4ccccc34)s2)cc1,-8,.,.,.,12*,13*,18*
Cc1cc(C)c(Cn2c(=O)n(CCCC(=O)NCc3ccco3)c(=O)c3sccc32)c(C)c1,0,0,4,5,33*,-1,7
O=C(CC1CC2CCC1C2)N1CCN(S(=O)(=O)c2ccc(F)cc2)CC1 (centres undefined),5,.,.,.,2,.,.
COc1cccc(-c2nc(NCc3ccccc3)c3ccccc3n2)c1O,0,0,2,2,18*,3,5
SMILES,MC4R antag cAMP,A1 inh,UPR CHOP act,UPR XBP1 act,MC4R ag barr,MC4R barr conf,MOR-DOR barr ag
Nc1c(Br)cc2oc(-c3ccccc3)nc2c1Br,0,-1,8,7,7,.,.
Cn1cnc(S(=O)(=O)N2CCCCC2c2cc(C(=O)NCc3ccc(F)cc3)no2)c1 (centres undefined),9,.,.,.,-1,.,.
CCOc1cc(NC(=O)c2ccco2)c(OCC)cc1NC(=O)c1cc(OC)c(OC)c(OC)c1,0,0,3,5,13*,4,53*
CCc1nc2c(OCC3CCCCC3)cccn2c1N(C=O)Cc1ccc(OC)cc1,26,.,.,.,0,.,.
CCN(CC)CC(=O)Nc1cccc2c1C(=O)c1ccccc1C2=O,24,0,-1,-4,11*,2,6
CC(=O)Nc1ccc(-c2ccnc3c2CC(C(=O)NCc2ccco2)O3)cc1 (centres undefined),-13,.,.,.,-3,.,.
Cc1ccccc1NC(=O)Nc1nc(C(N)Cc2ccccc2)cs1 (centres undefined),-1,.,.,.,2,.,.
O=Cc1ccc2c(c1)OCCOCCOCCOCCO2,7,.,.,.,-1,.,.
CCN(CC)c1ccc(S(=O)(=O)N2CCOCC2)cc1NC(=O)COC(=O)C1=COCCO1,15,.,.,.,-3,.,.
Cc1c(N2CCCCC2)[nH]c2ccccc12,12,.,.,.,0,.,.
Cc1nn(Cc2ccccc2)c(C)c1C(=O)NCCN1C(=O)S/C(=C\c2ccccc2)C1=O,1,0,1,-3,11*,1,1
Cc1cccc(-c2nsc(SCC(=O)Nc3nccs3)n2)c1,6,0,0,0,13*,0,8
O=c1[nH]c(SCc2ccc(F)cc2Cl)nc2ccccc12,-7,0,0,1,10*,2,6
CCc1ccccc1NC(=O)CN(C)C(=O)Cn1ncc(Cl)c(Cl)c1=O,21,?,.,.,-3,.,.
O=S1(=O)CC(O)C(N=Nc2c(O)n(Cc3ccccc3)c3ccccc23)C1 (centres undefined),5,0,0,-2,-2,.,.
COc1ccc(/C=N\NS(=O)(=O)c2ccc(Cl)cc2)cc1COc1ccccc1[N+](=O)[O-],9,-1,-1,-2,18*,10*,6
CCCC(C)(C)C(=O)N1CCC1(C)C(=O)NS(=O)(=O)c1ccc(Br)cc1 (centres undefined),11,.,.,.,-1,.,.
CC1(C(=O)Nc2cnc3ccccc3c2)CCN1Cc1cc2ccccc2o1 (centres undefined),4,.,.,.,-1,.,.
CCOC(=O)C1(C)CCCN1C(=O)c1ccc(OC)c(F)c1 (centres undefined),9,.,.,.,-1,.,.
O=C(Nc1ccccc1)c1ccc(OC(=O)c2ccccc2)cc1,-2,-8,4,-2,9.8*,5,2
